Source: ChEMBL document CHEMBL4024793, “Development of Stem-Cell-Mobilizing Agents Targeting CXCR4 Receptor for Peripheral Blood Stem Cell Transplantation and Beyond” (J Med Chem, 2018)

Tests used:
[1] = target: C-X-C chemokine receptor type 4 (Homo sapiens, UniProt P61073); test: Displacement of [125I]CXCL12 from human CXCR4 expressed in HEK293 cell membranes after 1.5 hrs by Topcount method
[2] = Acute toxicity in sc dosed C57BL/6 mouse assessed as maximum tolerated dose by measuring mortality; assay type: organism-based; conditions: in vivo
Method in brief: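 Male C57BL/6 or ICR mice (n = 3/group) dosed subcutaneously with escalating doses, low to high; MTD taken as highest dose giving zero mortality (0/3).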

[3] = Cmax in C57BL/6 mouse at 6 mg/kg, sc measured up to 4 hrs post dose by LC-MS/MS analysis; assay type: ADME, organism-based; design: dose 6 mg/kg, route subcutaneous; conditions: in vivo
Method in brief: (§1)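 Male C57BL/6 mice (23.4–25.4 g), quarantined one week, non-fasted, n = 3; single SC dose of 6 mg/kg in 100% saline. Blood taken by cardiac puncture at 0, 0.03, 0.08, 0.25, 1, 1.5, 2 and 4 h and stored at -80 °C. Plasma analysed by LC–MS/MS; parameters from non-compartmental analysis; mean ± SD.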

[4] = Half life in C57BL/6 mouse at 6 mg/kg, sc measured up to 4 hrs post dose by LC-MS/MS analysis; assay type: ADME, organism-based; conditions: in vivo; method in brief: as §1
[5] = AUC (0 to 4 hrs) in C57BL/6 mouse at 6 mg/kg, sc measured up to 4 hrs post dose by LC-MS/MS analysis; assay type: ADME, organism-based; design: dose 6 mg/kg, time < 4 hr, route subcutaneous; conditions: in vivo; method in brief: as §1

Chain of C-X-C chemokine receptor type 4 (P61073 whole entry): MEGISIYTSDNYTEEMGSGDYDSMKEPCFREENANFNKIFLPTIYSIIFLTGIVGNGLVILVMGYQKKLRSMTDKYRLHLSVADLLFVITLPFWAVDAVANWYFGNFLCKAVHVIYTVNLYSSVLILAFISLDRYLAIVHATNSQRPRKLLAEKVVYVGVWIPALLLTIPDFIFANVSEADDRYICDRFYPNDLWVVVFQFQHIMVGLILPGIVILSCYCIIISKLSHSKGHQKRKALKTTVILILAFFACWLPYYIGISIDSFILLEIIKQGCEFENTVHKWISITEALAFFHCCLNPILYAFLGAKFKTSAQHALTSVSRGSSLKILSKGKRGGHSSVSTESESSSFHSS

Work on `Cc1cc(NC2CCN(C(=O)CCCNCC(=O)O)CC2)nc(NCc2cn(CCCNCCCNC3CCCCC3)nn2)n1` yielded an IC50 [1] of 88.5 nM and an MTD [2] of 75 mg/kg.

With `c1cc(CN2CCCNCCNCCCNCC2)ccc1CN1CCCNCCNCCCNCC1` [PLERIXAFOR] the Cmax [3] was 6200 ng/mL, the half-life [4] was 1.4 h and the AUC(0-t) at 4 h [5] was 7150 ng·h/mL.

Molecule `Cc1cc(NC2CCNCC2)nc(NCc2cn(CCCNCCCNC3CCCCC3)nn2)n1` has an IC50 [1] of 23.9 nM and an MTD [2] of 10 mg/kg.

`c1cc(NC2CCNCC2)nc(NCc2cn(CCCNCCCNC3CCCCC3)nn2)n1` showed an IC50 [1] of 34.1 nM and an MTD [2] of 10 mg/kg.

Molecule `CCc1cc(NC2CCNCC2)nc(NCc2cn(CCCNCCCNC3CCCCC3)nn2)n1` has an IC50 [1] of 46.8 nM and an MTD [2] of 10 mg/kg.

In the case of `Cc1cc(N(C)C2CCN(C(=O)CCNCC(=O)O)CC2)nc(NCc2cn(CCCNCCCNC3CCCCC3)nn2)n1`, the IC50 [1] is reported as 97.6 nM and the MTD [2] is reported as 50 mg/kg.

In the case of `Cc1cc(NC2CCN(CCC(N)=O)CC2)nc(NCc2cn(CCCNCCCNC3CCCCC3)nn2)n1`, the IC50 [1] is reported as 25.6 nM and the MTD [2] is reported as 20 mg/kg.

`CCCN1CCC(Nc2cc(C)nc(NCc3cn(CCCNCCCNC4CCCCC4)nn3)n2)CC1` gave an IC50 [1] of 47.8 nM and an MTD [2] of 10 mg/kg.

For `Cc1cc(NC2CCN(CCC(=O)O)CC2)nc(NCc2cn(CCCNCCCNC3CCCCC3)nn2)n1`, the IC50 [1] was 81.8 nM and the MTD [2] was 75 mg/kg.

Work on `CC(C)c1cc(NC2CCNCC2)nc(NCc2cn(CCCNCCCNC3CCCCC3)nn2)n1` yielded an IC50 [1] of 61.1 nM and an MTD [2] of 10 mg/kg.

`Cc1cc(NC2CCN(CCC#N)CC2)nc(NCc2cn(CCCNCCCNC3CCCCC3)nn2)n1` gave an IC50 [1] of 72.1 nM and an MTD [2] of 20 mg/kg.

In the case of `Cc1cc(NC2CCN(C(=O)CCCC(=O)O)CC2)nc(NCc2cn(CCCNCCCNC3CCCCC3)nn2)n1`, the IC50 [1] is reported as 158 nM and the MTD [2] is reported as 50 mg/kg.

For `O=C(O)CNCCC(=O)N1CCC(Nc2ccnc(NCc3cn(CCCNCCCNC4CCCCC4)nn3)n2)CC1`, the IC50 [1] was 399 nM and the MTD [2] was 100 mg/kg.

For `Cc1cc(NC2CCN(C(=O)CCNCCC(=O)O)CC2)nc(NCc2cn(CCCNCCCNC3CCCCC3)nn2)n1`, the IC50 [1] was 72.2 nM and the MTD [2] was 50 mg/kg.

`Cc1cc(NC2CCN(C(=O)CC[C@H](N)C(=O)O)CC2)nc(NCc2cn(CCCNCCCNC3CCCCC3)nn2)n1` showed an IC50 [1] of 71.1 nM and an MTD [2] of 50 mg/kg.

`COc1cc(NC2CCNCC2)nc(NCc2cn(CCCNCCCNC3CCCCC3)nn2)n1` showed an IC50 [1] of 473 nM and an MTD [2] of 10 mg/kg.

For `FC(F)(F)c1cc(NC2CCNCC2)nc(NCc2cn(CCCNCCCNC3CCCCC3)nn2)n1`, the IC50 [1] was 860 nM and the MTD [2] was 10 mg/kg.

`CCc1cc(NC2CCN(C(=O)CCNCC(=O)O)CC2)nc(NCc2cn(CCCNCCCNC3CCCCC3)nn2)n1` showed an IC50 [1] of 72 nM and an MTD [2] of 50 mg/kg.

Work on `Cc1cc(NC2CCN(C(=O)CCNCCP(=O)(O)O)CC2)nc(NCc2cn(CCCNCCCNC3CCCCC3)nn2)n1` yielded an IC50 [1] of 147 nM.

`Cc1cc(NC2CCN(C(=O)CNCCC(=O)O)CC2)nc(NCc2cn(CCCNCCCNC3CCCCC3)nn2)n1` showed an IC50 [1] of 82.6 nM and an MTD [2] of 100 mg/kg.

Molecule `Clc1cc(NC2CCNCC2)nc(NCc2cn(CCCNCCCNC3CCCCC3)nn2)n1` has an IC50 [1] of 708 nM and an MTD [2] of 10 mg/kg.

Work on `Cc1cc(NC2CCN(CCCCC(=O)O)CC2)nc(NCc2cn(CCCNCCCNC3CCCCC3)nn2)n1` yielded an IC50 [1] of 93 nM and an MTD [2] of 75 mg/kg.

For `Cc1cc(NC2CCN(C(=O)CCNCP(=O)(O)O)CC2)nc(NCc2cn(CCCNCCCNC3CCCCC3)nn2)n1`, the IC50 [1] was 91.6 nM and the MTD [2] was 100 mg/kg.
